rRNA inh HTS: reduced GFP signal of wild-type E. coli, primary screen, bacterial rRNA inhibitor project, GFP/RFP fluorescence, OD600, single point. E. coli WT GFP vs humanized-ribosome RFP mutants, 24 h; hits give low values; DMSO median 0, no signal -100. GFP signal change (wild-type ribosome), % (test concentration not listed). hit rate 1.6% among 350,000;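 active = significant combined selectivity score with lowered wild-type GFP, culture density cut under 30%, mutant RFP and density less affected; inactive = any of these conditions unmet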
S100A4 MyoIIA: inhibitors of S100A4-myosin IIA peptide binding, primary screen, biochemical, fluorescence polarization, TAMRA-MyoIIA peptide; inhibition, % at 10.7 µM; Protein S100-A4 (Homo sapiens), P26447; hit rate 0.14% among 360,000; AID 652163, 2013;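 active = mean inhibition of at least 70% across replicates, with every replicate also reaching that level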
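assay system = human S100A4 monomer with TAMRA-labelled myosin IIA peptide | also added = labelled myosin peptide probe, 5 nM | incubation = 5 min between mix addition and reading | control set = DMSO and TFP controls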
PGC1a acetyl inh: inhibitors of PGC1a acetylation signal, primary screen, cell-based, U2OS, AlphaScreen, inhibitor mode; AlphaScreen anti-acetyl-lysine; with virally co-expressed GCN5 acetyltransferase; inhibition, % at 15.6 µM; hit rate 0.17% among 350,000;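 active = every replicate shows inhibition of at least 40%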;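 also: 0% = neutral control wells and 100% = positive control wells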
CASP6 VEID inh: human caspase-6 inhibitors, primary screen, biochemical, VEID-R110 fluorescence, single point, set 2; P55212; purified caspase-6, Z-VEID-R110 cleavage fluorescence; inhibition, % at 12.5 µM; hit rate 0.53% among 350,000;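 active = mean inhibition across replicates at least about 35%, with every replicate also reaching that limit, limit read from the data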;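 also: 0% = median of neutral control wells and 100% = no fluorescence left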
ERAP1 HTS inh: human ERAP1 aminopeptidase inhibitors, primary screen, biochemical, single point, plate reader; recombinant ERAP1, Leu-AMC fluorescence, 60 min; inhibition, % at 10.7 µM; hit rate 0.15% among 340,000; AID 652197, 2013;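 active = mean replicate inhibition of at least 30%, or all replicates individually reaching that 30% level; inactive = mean below 30% and not every replicate reaching it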;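 also: 0% = neutral control wells and 100% = L-leucinethiol positive control wells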
Target sequence (Q9NZ08 whole entry, looked up): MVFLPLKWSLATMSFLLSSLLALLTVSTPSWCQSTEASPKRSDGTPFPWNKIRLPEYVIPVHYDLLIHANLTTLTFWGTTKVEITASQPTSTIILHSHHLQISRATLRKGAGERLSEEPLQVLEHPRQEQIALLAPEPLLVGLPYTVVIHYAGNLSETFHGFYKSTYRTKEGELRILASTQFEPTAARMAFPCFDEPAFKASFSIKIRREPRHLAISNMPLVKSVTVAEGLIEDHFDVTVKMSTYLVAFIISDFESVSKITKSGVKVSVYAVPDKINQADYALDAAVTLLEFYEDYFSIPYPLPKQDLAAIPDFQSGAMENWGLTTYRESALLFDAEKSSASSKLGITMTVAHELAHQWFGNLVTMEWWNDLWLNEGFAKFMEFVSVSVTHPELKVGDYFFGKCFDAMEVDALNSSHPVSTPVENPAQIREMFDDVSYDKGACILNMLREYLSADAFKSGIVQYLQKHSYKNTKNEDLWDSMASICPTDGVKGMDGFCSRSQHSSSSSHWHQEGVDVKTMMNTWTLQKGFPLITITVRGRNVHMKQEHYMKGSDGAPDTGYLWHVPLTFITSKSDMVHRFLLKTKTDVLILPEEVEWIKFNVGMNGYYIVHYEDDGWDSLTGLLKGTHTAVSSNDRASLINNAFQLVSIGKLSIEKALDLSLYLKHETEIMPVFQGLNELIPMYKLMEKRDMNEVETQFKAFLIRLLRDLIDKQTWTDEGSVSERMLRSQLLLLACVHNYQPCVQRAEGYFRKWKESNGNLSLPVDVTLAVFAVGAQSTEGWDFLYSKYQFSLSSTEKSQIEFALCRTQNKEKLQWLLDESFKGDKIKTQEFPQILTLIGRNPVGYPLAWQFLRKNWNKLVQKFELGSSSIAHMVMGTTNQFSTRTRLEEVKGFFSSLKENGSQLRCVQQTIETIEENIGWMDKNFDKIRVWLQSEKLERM
ARNT TACC3 PPI: disruptors of ARNT/TACC3 protein interaction, primary screen, biochemical, AlphaScreen, single concentration; AID 623870, 2012; Transforming acidic coiled-coil-containing protein 3 (Homo sapiens), Q9Y6A5; hit rate 0.66% among 390,000; AlphaScreen His-ARNT PAS-B/GST-TACC3 binding, luminescence; TACC3 fragment carries E629A point mutation; inhibition, % at 9.99 µM;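 active = mean inhibition of replicates at least 50% and at least half of replicates each reaching 50%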;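 also: 0% = complete ARNT plus TACC3 wells and 100% = ARNT alone without TACC3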
* hit, by the source's call; nt = no result given. The list is not random: actives were taken first. Their share in the collection is about 2.4%.

SMILES	rRNA inh HTS	S100A4 MyoIIA	PGC1a acetyl inh	CASP6 VEID inh	ERAP1 HTS inh	ARNT TACC3 PPI
CCN(CC)c1ccc(/C=N/Nc2nc(C)cc(=O)[nH]2)c(O)c1	-19	-4	nt	-2	0	64*
Cc1ccc(C)c(NC(=O)CSc2sc3c(O)cc(=O)[nH]c3c2C#N)c1	2	-2	3	47*	0	-16
Nc1ccc(O)c2c1C(=O)c1ccccc1C2=O	-1	17	7	13	3	42
O=C(NCC[C@H]1CC[C@@H](NS(=O)(=O)c2ccccc2F)[C@H](CO)O1)c1ccc(F)cc1	0	126*	10	1	0	nt
Cc1ccc(C)c(-c2cc(C(=O)N/N=C/c3cccnc3)c3ccccc3n2)c1	-20*	-3	nt	3	-3	nt
C[C@H](NC(=O)c1ccccc1)C(=O)Nc1nc(-c2ccccn2)cs1	-29	8	-1	-2	-7	64*
O=C(NCc1ccccc1)Nc1cccn(Cc2ccc(F)cc2)c1=O	nt	nt	nt	nt	nt	-5
Cc1ccsc1C(=O)C1CCCN(Cc2cn(C)nc2-c2ccccc2)C1 (stereo unspecified)	0	-2	nt	0	5	-7
C[C@H]1CN([C@@H](C)CO)C(=O)c2cc(NC(=O)NC3CCCCC3)ccc2O[C@@H]1CN(C)C(=O)Nc1ccc(F)cc1	-1	6	-8	-1	2	2
Cc1ccc(S(=O)(=O)N(C)C[C@H]2OCCCC[C@H](C)Oc3ccc(NC(=O)Cc4ccccc4)cc3C(=O)N([C@@H](C)CO)C[C@H]2C)cc1	1	-4	-13	-2	1	4
CCCCN(C(=O)c1cc(-c2ccco2)nc2ccccc12)c1c(N)n(CCCC)c(=O)[nH]c1=O	5	1	nt	20	-1	-3
O=S(=O)([O-])CCC[n+]1ccc(Oc2ccccc2)cc1	-1	0	0	16	50*	8
OC[C@H]1[C@@H](c2ccc(C#CC3CCCC3)cc2)[C@@H]2CN(CCC(F)(F)F)CCCCN12	-58	-3	-60	2	0	16
O=S(=O)(Nc1cccc2cccnc12)c1ccccc1	-55	1	nt	14	2	21
COc1cc(S(=O)(=O)N(Cc2cccnc2)Cc2ccco2)ccc1-n1cnnn1	-9	-2	-15	9	7	4
COc1cccc(CSc2nnc(CSc3nc4nc(C)cc(C)n4n3)s2)c1	-29*	-4	-2	1	-1	10
COc1ccc(CN(C)C(=O)COC(=O)c2c(-c3ccccc3Cl)noc2C)cc1	-27*	2	nt	nt	-1	-3
C[C@@H]1CN([C@@H](C)CO)C(=O)Cc2cc(NC(=O)Nc3cccc4ccccc34)ccc2O[C@H]1CN(C)Cc1ccc2c(c1)OCO2	5	5	-5	2	-4	25
O=C(COC(=O)c1ccc([N+](=O)[O-])o1)Nc1ccc2c(c1)OC(F)(F)O2	nt	-3	5	56*	-5	nt
Clc1cccc(Cl)c1NC1=NCCC1	nt	nt	-15	nt	nt	-2
CC(=O)OCC1OC(Sc2cccc3cccnc23)C(OC(C)=O)C(OC(C)=O)C1OC(C)=O (stereo unspecified)	nt	nt	-22	nt	nt	68*
NC(=O)C1CC(=O)N(Cc2ccc3c(c2)OCO3)C(=Nc2ccccc2)S1 (stereo unspecified)	-18*	-4	-2	-2	0	-2
Cc1ccc2[nH]c(=O)c(CN(CCCN(C)C)C(=S)NCCc3ccccc3)cc2c1	-36*	-3	-16	1	-3	14
CCOc1ccc(OCc2ccc(C(=O)NN)o2)cc1	-13	-3	nt	-2	nt	-3
CN(c1ccccc1)S(=O)(=O)c1cccc(NC(=O)CCN2C(=O)C3CCCCC3C2=O)c1 (stereo unspecified)	-29*	1	-1	-3	-5	-1
SMILES	rRNA inh HTS	S100A4 MyoIIA	PGC1a acetyl inh	CASP6 VEID inh	ERAP1 HTS inh	ARNT TACC3 PPI
CC(C)c1ccc(OC(=O)c2cccc(S(=O)(=O)N3CCN(C)CC3)c2)cc1	0	9	2	-1	106*	-8
CCN1[C@@H]2c3ccc(/C=C/c4ccccc4)c(=O)n3C[C@H]1[C@H](CO)[C@H]2C(=O)N1CCOCC1	-2	2	nt	-5	40*	-3
Cc1nc(C(=O)NNC(=O)c2ccc(Cl)cc2)c(C(F)(F)F)o1	-30*	-8	14	1	4	-5
Cc1ccc(S(=O)(=O)N(Cc2cccnc2)Cc2cc3ccccc3[nH]c2=O)cc1	-7	1	-9	1	-3	16
Cc1ccc(-c2csc(NC(=O)CCNC(=O)c3ccco3)n2)cc1	-36*	-1	11	1	0	-2
COc1ccc(S(=O)(=O)N(C)C[C@@H]2Oc3ccc(NC(=O)CCCN(C)C)cc3CC(=O)N([C@H](C)CO)C[C@@H]2C)cc1	-1	0	-12	1	-2	nt
CN1C(=O)c2cc(NC(=O)c3ccc(F)cc3)ccc2OC[C@@H]2O[C@H](CC(=O)NCC3CC3)CC[C@H]21	1	3	7	-4	-1	8
O=C(O)C1Cc2[nH]cnc2C(c2cccc([N+](=O)[O-])c2)N1 (stereo unspecified)	9	-3	nt	5	0	40
CC(C)NC(=O)Nc1ccc2c(c1)C(=O)N([C@@H](C)CO)C[C@H](C)[C@@H](CN(C)S(C)(=O)=O)OCCCC[C@@H](C)O2	3	-1	3	-1	-5	16
CCN(CC)Cc1c(O)ccc2c([N+](=O)[O-])c(C)n(-c3ccc(OC)cc3)c12	nt	nt	46*	nt	nt	-1
O=C(NCCOc1nc(N2CCCCC2)nc(N2CCCCC2)n1)Nc1ccccc1	1	3	13	-3	1	nt
CC(=O)OC(=C(OC(C)=O)c1ccccc1)c1ccccc1	14	-4	-8	1	3	-7
CCCCn1c(N)c(N(CC)C(=O)c2ccco2)c(=O)[nH]c1=O	6	-3	-4	4	84*	3
CC(=O)N1[C@@H]2Cn3c(ccc(C4=CCCC4)c3=O)[C@H]1[C@@H](C(=O)NC1CCCCC1)[C@@H]2CO	-3	-11	nt	0	1	2

Source: PubChem BioAssay (Broad Institute)
